Experimental data as given in ChEMBL document CHEMBL1649122, “Abc1p is a multidrug efflux transporter that tips the balance in favor of innate azole resistance in Candida krusei” (2009).
Values after ≈ are worked out from the molar mass of the structure shown. Active and inactive are the calls of the source. The calls are words filed in the database; no cut-off is given here.

Key:
[1] = test system: Pichia kudriavzevii; test: Antimicrobial activity against Candida krusei IFO0011 after 48 hrs by CLSI method; format: functional; settings: IFO0011, 48 h
Outline: (§1)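 Azole MICs were determined by the CLSI M27-A2 broth microdilution reference method. They were interpreted against the CLSI breakpoints. Strains were maintained in YPD medium (1% yeast extract, 2% peptone, 2% glucose).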

[2] = test system: Saccharomyces cerevisiae; test: Antimicrobial activity against Saccharomyces cerevisiae isolate ADdelta overexpressing Candida krusei ERG11g after 48 hrs by liquid microdilution assay; format: functional
Outline: (§2)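 Liquid broth microdilution susceptibility assay in CSM medium at pH 7.0, which was also the medium used for the expression studies. Fungal strains were maintained in YPD. The S. cerevisiae test strains carry C. krusei ABC1 or fungal ERG11 alleles integrated at the chromosomal PDR5 locus.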

[3] = test system: Saccharomyces cerevisiae; test: Fold resistant, ratio of MIC for Saccharomyces cerevisiae isolate ADdelta overexpressing Saccharomyces cerevisiae ERG11 to MIC for Saccharomyces cerevisiae isolate ADdelta overexpressing Abc1p; format: functional
Outline: (§3)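 Fold resistance is the ratio of azole MICs between S. cerevisiae overexpressing strains. The MICs were measured by liquid broth microdilution in CSM medium at pH 7.0. The ERG11 or ABC1 constructs are integrated at the PDR5 locus.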

[4] = molecular target: ATP binding cassette transporter Abc1p (Issatchenkia orientalis) (UniProt Q09GQ4); test: Inhibition of Candida krusei B2399 Abc1p assessed as fractional inhibitory concentration index at 2.5 ug/ml after 48 hrs by checkerboard susceptibility assay; settings: Pichia kudriavzevii
Outline: (§4)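 Checkerboard susceptibility assay combining the Abc1p inhibitor with FLC or ITC. MICs were determined at various inhibitor concentrations. The fractional inhibitory concentration index was calculated for each combination.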

[5] = test system: Pichia kudriavzevii; test: Antimicrobial activity against Candida krusei NZCDC 89.021 after 48 hrs by CLSI method; format: functional; settings: NZCDC 89.021, 48 h; outline: as §1
[6] = test system: Saccharomyces cerevisiae; test: Fold resistant, ratio of MIC for Saccharomyces cerevisiae isolate ADdelta overexpressing Candida krusei ERG11g to MIC for Saccharomyces cerevisiae isolate ADdelta overexpressing Abc1p; format: functional; outline: as §3
[7] = test system: Pichia kudriavzevii; test: Antimicrobial activity against Candida krusei NZCDC 89.221 after 48 hrs by liquid microdilution assay; format: functional; settings: NZCDC 89.221, 48 h; outline: as §2
[8] = test system: Saccharomyces cerevisiae; test: Fold resistant, ratio of MIC for Saccharomyces cerevisiae isolate ADdelta overexpressing Candida krusei ERG11C to MIC for Saccharomyces cerevisiae isolate ADdelta overexpressing Abc1p; format: functional; outline: as §3
[9] = test system: Saccharomyces cerevisiae; test: Antimicrobial activity against Saccharomyces cerevisiae isolate ADdelta overexpressing Abc1p after 48 hrs by liquid microdilution assay; format: functional; outline: as §2
[10] = test system: Pichia kudriavzevii; test: Antimicrobial activity against Candida krusei NZCDC 90.147 after 48 hrs by liquid microdilution assay; format: functional; settings: NZCDC 90.147, 48 h; outline: as §2
[11] = test system: Pichia kudriavzevii; test: Antimicrobial activity against Candida krusei NZCDC 90.147 after 48 hrs by CLSI method; format: functional; outline: as §1
[12] = test system: Pichia kudriavzevii; test: Antimicrobial activity against Candida krusei NZCDC 89.021 after 48 hrs by liquid microdilution assay; format: functional; settings: NZCDC 89.021, 48 h; outline: as §2
[13] = test system: Pichia kudriavzevii; test: Antimicrobial activity against Candida krusei NZCDC 89.102 after 48 hrs by liquid microdilution assay; format: functional; settings: NZCDC 89.102, 48 h; outline: as §2
[14] = test system: Pichia kudriavzevii; test: Antimicrobial activity against Candida krusei B2399 after 48 hrs by CLSI method; format: functional; settings: B2399, 48 h; outline: as §1
[15] = molecular target: ATP binding cassette transporter Abc1p (Issatchenkia orientalis) (UniProt Q09GQ4); test: Inhibition of Candida krusei ABC1 expressed in Saccharomyces cerevisiae isolate ADdelta at 0.36 nM; settings: Pichia kudriavzevii
Outline: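 Agarose disk-diffusion test of S. cerevisiae AD overexpressing C. krusei Abc1p, with the parent AD strain as comparison. Cells were pregrown from YPD overnight into CSM to mid-log at 30°C. They were seeded at OD600 0.008 in CSM with 0.6% agarose, overlaid on CSM agar (pH 7.0). Paper disks carrying set nmol amounts of xenobiotic were applied, and plates were incubated at 30°C for 48 h before reading growth inhibition zones.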

[16] = test system: Pichia kudriavzevii; test: Antimicrobial activity against Candida krusei NZCDC 89.102 after 48 hrs by CLSI method; format: functional; outline: as §1
[17] = molecular target: ATP binding cassette transporter Abc1p (Issatchenkia orientalis) (UniProt Q09GQ4); test: Inhibition of Candida krusei […] expressed in Saccharomyces cerevisiae isolate ADdelta assessed as fractional inhibitory concentration index at 2.5 ug/ml after 48 hrs by checkerboard susceptibility assay; settings: Pichia kudriavzevii; outline: as §4
[18] = test system: Saccharomyces cerevisiae; test: Antimicrobial activity against Saccharomyces cerevisiae isolate AD overexpressing Candida krusei ERG11C after 48 hrs by liquid microdilution assay; format: functional; outline: as §2
[19] = test system: Pichia kudriavzevii; test: Antimicrobial activity against Candida krusei B2399 after 48 hrs by liquid microdilution assay; format: functional; settings: B2399, 48 h; outline: as §2
[20] = test system: Pichia kudriavzevii; test: Antimicrobial activity against Candida krusei IFO0011 after 48 hrs by liquid microdilution assay; format: functional; settings: IFO0011, 48 h; outline: as §2
[21] = test system: Pichia kudriavzevii; test: Increase in ERG11 mRNA expression in Candida krusei B2399 at 2 times MIC concentration after 1 hr by hot-phenol extraction based Northern blotting; format: functional, organism-based
Outline: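 Logarithmically grown C. krusei B2399 was exposed to azole for 60 min (2x MIC for VRC, MCZ and ITC; 1x MIC for FLC) alongside an untreated control. Total RNA was extracted with hot phenol, and 10 µg was run on 1.2% denaturing agarose. It was Northern blotted and probed with a radiolabeled ERG11 fragment. ACT1 mRNA served as internal control, with EtBr-stained rRNA showing loading.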

[22] = test system: Saccharomyces cerevisiae; test: Antimicrobial activity against Saccharomyces cerevisiae isolate ADdelta overexpressing Candida albicans ERG11A after 48 hrs by liquid microdilution assay; format: functional; outline: as §2
[23] = test system: Saccharomyces cerevisiae; test: Fold resistant, ratio of MIC for Saccharomyces cerevisiae isolate ADdelta overexpressing Candida albicans ERG11A to MIC for Saccharomyces cerevisiae isolate ADdelta overexpressing Abc1p; format: functional; outline: as §3
[24] = test system: Pichia kudriavzevii; test: Antimicrobial activity against Candida krusei NZCDC 89.221 after 48 hrs by CLSI method; format: functional; outline: as §1
[25] = test system: Saccharomyces cerevisiae; test: Antimicrobial activity against Saccharomyces cerevisiae isolate ADdelta overexpressing Saccharomyces cerevisiae ERG11 after 48 hrs by liquid microdilution assay; format: functional; outline: as §2
[26] = molecular target: ATP binding cassette transporter Abc1p (Issatchenkia orientalis) (UniProt Q09GQ4); test: Inhibition of Candida krusei ABC1 expressed in Saccharomyces cerevisiae isolate ADdelta at 0.37 nM; settings: Pichia kudriavzevii
[27] = molecular target: ATP binding cassette transporter Abc1p (Issatchenkia orientalis) (UniProt Q09GQ4); test: Inhibition of Candida krusei ABC1 expressed in Saccharomyces cerevisiae isolate ADdelta at 0.28 nM; settings: Pichia kudriavzevii
[28] = molecular target: ATP binding cassette transporter Abc1p (Issatchenkia orientalis) (UniProt Q09GQ4); test: Inhibition of Candida krusei Abc1g expressed in Saccharomyces cerevisiae isolate ADdelta assessed as reduction of itraconazole MIC at 2.5 ug/ml after 48 hrs by checkerboard susceptibility assay; settings: Pichia kudriavzevii
Outline: (§5)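 Checkerboard liquid microdilution in CSM (pH 7.0). FLC or ITC MICs of AD/CkABC1g or C. krusei B2399 were measured across a range of milbemycin concentrations. Interaction was expressed as fractional inhibitory concentration index (FICI).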

[29] = molecular target: ATP binding cassette transporter Abc1p (Issatchenkia orientalis) (UniProt Q09GQ4); test: Inhibition of Candida krusei IF011 Abc1p assessed as reduction of itraconazole MIC at 1 ug after 48 hrs by agarose diffusion assay; settings: Pichia kudriavzevii
[30] = molecular target: ATP binding cassette transporter Abc1p (Issatchenkia orientalis) (UniProt Q09GQ4); test: Inhibition of Candida krusei Abc1p expressed in Saccharomyces cerevisiae isolate AD assessed as reduction of itraconazole MIC at 1 ug after 48 hrs by agarose diffusion assay; settings: Pichia kudriavzevii
[31] = molecular target: ATP binding cassette transporter Abc1p (Issatchenkia orientalis) (UniProt Q09GQ4); test: Inhibition of Candida krusei B2399 Abc1p assessed as reduction of itraconazole MIC at 2.5 ug/ml after 48 hrs by checkerboard susceptibility assay; settings: Pichia kudriavzevii; outline: as §5
[32] = molecular target: ATP binding cassette transporter Abc1p (Issatchenkia orientalis) (UniProt Q09GQ4); test: Inhibition of Candida krusei B2399 Abc1p assessed as reduction of fluconazole MIC at 2.5 ug/ml after 48 hrs by checkerboard susceptibility assay; settings: Pichia kudriavzevii; outline: as §5
[33] = molecular target: ATP binding cassette transporter Abc1p (Issatchenkia orientalis) (UniProt Q09GQ4); test: Inhibition of Candida krusei Abc1g expressed in Saccharomyces cerevisiae isolate ADdelta assessed as reduction of fluconazole MIC at 2.5 ug/ml after 48 hrs by checkerboard susceptibility assay; settings: Pichia kudriavzevii; outline: as §5
[34] = molecular target: ATP binding cassette transporter Abc1p (Issatchenkia orientalis) (UniProt Q09GQ4); test: Inhibition of Candida krusei B2399 Abc1p assessed as reduction of itraconazole MIC at 1 ug after 48 hrs by agarose diffusion assay; settings: Pichia kudriavzevii

Compound	MIC [1] [µg/mL]	MIC [2] [µg/mL]	ratio [3]	MIC [5] [µg/mL]	ratio [6]	MIC [7] [µg/mL]	ratio [8]	MIC [9] [µg/mL]	MIC [10] [µg/mL]	MIC [11] [µg/mL]	MIC [12] [µg/mL]	MIC [13] [µg/mL]	MIC [14] [µg/mL]	MIC [16] [µg/mL]	MIC [18] [µg/mL]	MIC [19] [µg/mL]	MIC [20] [µg/mL]	MIC [22] [µg/mL]	ratio [23]	MIC [24] [µg/mL]	further results
CCC(C)n1ncn(-c2ccc(N3CCN(c4ccc(OCC5COC(Cn6cncn6)(c6ccc(Cl)cc6Cl)O5)cc4)CC3)cc2)c1=O (stereo not given) [ITRACONAZOLE]	0.25 (≈ 0.354 µM)	4 (≈ 5.67 µM)	8	0.25 (≈ 0.354 µM)	128	1 (≈ 1.42 µM)	2	0.031 (≈ 0.0439 µM)	1 (≈ 1.42 µM)	0.25 (≈ 0.354 µM)	1 (≈ 1.42 µM)	2 (≈ 2.83 µM)	0.25 (≈ 0.354 µM)	0.25 (≈ 0.354 µM)	0.063 (≈ 0.0893 µM)	0.5 (≈ 0.709 µM)	1 (≈ 1.42 µM)	0.125 (≈ 0.177 µM)	4	0.125 (≈ 0.177 µM)	fractional inhibitory concentration index (FICI) [4]: 0.298; Activity [15]: inactive; fractional inhibitory concentration index (FICI) [17]: 0.104; Activity [21]: Active; MIC [25]: 0.25 µg/mL (≈ 0.354 µM)
C[C@@H]1C[C@@H]([C@H](O)CC2CC(=O)NC(=O)C2)C(=O)[C@@H](C)C1																					Activity [26]: Active
CC(=O)N1CCN(c2ccc(OCC3COC(Cn4ccnc4)(c4ccc(Cl)cc4Cl)O3)cc2)CC1 (stereo not given) [KETOCONAZOLE]	1 (≈ 1.88 µM)	2 (≈ 3.76 µM)	2	0.5 (≈ 0.941 µM)	64	2 (≈ 3.76 µM)	2	0.031 (≈ 0.0583 µM)	4 (≈ 7.53 µM)	1 (≈ 1.88 µM)	4 (≈ 7.53 µM)	4 (≈ 7.53 µM)	0.5 (≈ 0.941 µM)	0.5 (≈ 0.941 µM)	0.063 (≈ 0.119 µM)	2 (≈ 3.76 µM)	2 (≈ 3.76 µM)	0.125 (≈ 0.235 µM)	4	0.5 (≈ 0.941 µM)	Activity [27]: inactive; MIC [25]: 0.063 µg/mL (≈ 0.119 µM)
CC1=C[C@H]2C(=O)O[C@H]3C[C@@H](C/C=C(\C)C[C@@H](C)/C=C/C=C(\C)[C@]2(O)[C@H](O)[C@@H]1O)O[C@@]1(CC[C@H](C)[C@@H](C)O1)C3																					Activity [28]: Active; Activity [29]: Active; Activity [30]: Active; Activity [31]: Active; Activity [32]: Active; Activity [33]: Active; Activity [34]: Active
